Data: ChEMBL document CHEMBL1817629, “Design, synthesis, bioconversion, and pharmacokinetics evaluation of new ester prodrugs of olmesartan” (Eur J Med Chem, 2011)

How the values were obtained:
[1] = Metabolic stability in rat plasma assessed as compound remaining at 50 ug/mL after 30 mins by LC-MS/MS analysis; format: ADME, cell-free; details: read-out: Stability
How it was run: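 Prodrug at 50 μg/mL in rat plasma, incubated 30 min at 37 °C; samples analyzed immediately by LC-MS/MS, reported as percent of compound remaining.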

[2] = Stability of the compound in rat plasma assessed as half life at 1 uM by LC/MS/MS analysis; format: ADME, cell-free
How it was run: (§1)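 Prodrug added from acetonitrile stock (100 μM) to rat plasma or simulated gastric juice at final 1 μM. Held at 37 °C, sampled 0, 15, 30, 60, 120 min. Quenched with two volumes cold acetonitrile containing internal standard, centrifuged, supernatant analyzed by LC-MS/MS. Half-life as mean of duplicate experiments.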

[3] = Stability of the compound in rat liver microsomes assessed as half life at 1 uM by LC/MS/MS analysis; format: ADME, Microsome
How it was run: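 Rat liver microsomes (0.5 mg/mL total protein) with 1.2 mM NADPH in 100 mM phosphate buffer pH 7.4; prodrug added from acetonitrile stock (100 μM) to final 1 μM. Kept at 37 °C, sampled 0, 15, 30, 60, 120 min. Stopped with two volumes cold acetonitrile plus internal standard, centrifuged, supernatant by LC-MS/MS. Mean of duplicate experiments.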

[4] = Stability of the compound in simulated gastric juice assessed as half life at 1 uM by LC/MS/MS analysis; format: physicochemical; how it was run: as §1

remaining at 0.5 h, 50 ug/mL [1] [%]	half-life at 1 µM [2] [min]	half-life at 1 µM [3] [min]	half-life at 1 µM [4] [min]	Compound
85.8				CCCc1nc(C(C)(C)O)c(C(=O)OC(C)OC(=O)c2ccccc2)n1Cc1ccc(-c2ccccc2-c2nnn[nH]2)cc1 (stereo not drawn)
79.8	10	2.28	312	CCCc1nc(C(C)(C)O)c(C(=O)OCOC(=O)C23CC4CC(CC(C4)C2)C3)n1Cc1ccc(-c2ccccc2-c2nnn[nH]2)cc1
96.3				CCCc1nc(C(C)(C)O)c(C(=O)OCc2c[nH]c(=O)[nH]c2=O)n1Cc1ccc(-c2ccccc2-c2nnn[nH]2)cc1
90.2				CCCCCCCCOC(=O)c1c(C(C)(C)O)nc(CCC)n1Cc1ccc(-c2ccccc2-c2nnn[nH]2)cc1
	9.68	2.7	928	CCCc1nc(C(C)(C)O)c(C(=O)OC(C)OC(=O)C2CCCCC2)n1Cc1ccc(-c2ccccc2-c2nnn[nH]2)cc1 (stereo not drawn)
	0.956	4.95	> 1000	CCCc1nc(C(C)(C)O)c(C(=O)OCc2oc(=O)oc2C)n1Cc1ccc(-c2ccccc2-c2nnn[nH]2)cc1 [OLMESARTAN MEDOXOMIL]
